Assay [1] deals with T1, Estrogen receptor (Homo sapiens) (UniProt P03372).
T1 sequence (whole entry): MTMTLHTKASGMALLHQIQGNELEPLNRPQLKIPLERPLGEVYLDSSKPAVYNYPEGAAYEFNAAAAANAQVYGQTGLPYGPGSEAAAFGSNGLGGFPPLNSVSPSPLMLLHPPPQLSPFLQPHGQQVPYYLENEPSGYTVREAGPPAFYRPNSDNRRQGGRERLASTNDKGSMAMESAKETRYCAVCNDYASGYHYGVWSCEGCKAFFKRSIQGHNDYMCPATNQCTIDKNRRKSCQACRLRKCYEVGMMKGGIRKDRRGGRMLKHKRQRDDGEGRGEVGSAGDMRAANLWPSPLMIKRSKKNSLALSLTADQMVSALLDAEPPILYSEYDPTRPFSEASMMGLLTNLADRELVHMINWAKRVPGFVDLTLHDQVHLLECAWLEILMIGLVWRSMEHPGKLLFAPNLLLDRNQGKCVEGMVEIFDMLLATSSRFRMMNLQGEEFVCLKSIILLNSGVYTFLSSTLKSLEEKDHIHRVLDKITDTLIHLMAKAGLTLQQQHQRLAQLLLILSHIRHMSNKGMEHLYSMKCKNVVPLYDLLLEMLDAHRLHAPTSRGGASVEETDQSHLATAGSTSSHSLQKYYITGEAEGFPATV
The assay can be described thus: Displacement of [3H]estradiol from human full length ERalpha after 18 to 24 hrs by scintillation counting method. On the technique in general: Displacement assays read how much labelled ligand stays bound in the presence of the test substance.

Assay [2] relates to MCF7. The assay can be described thus: Antiproliferative activity against human MCF7 cells assessed as cell proliferation after 6 days by MTT assay relative to control. The class given is functional. The arrangement: concentration or dose not given beside the values. In a few lines:
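MCF-7 cells kept in complete medium, dosed across a concentration range (log scale ~10^-11 to 10^-5 M) for 6 days; cell density read by MTT. Average ± SEM of 4 measurements, n = 3 unless noted. IC50 taken from dose-response. Efficacy given as relative proliferation rate at highest dose versus vehicle, with the fulvestrant level set to zero.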
In general terms: Tetrazolium assays rely on reduction of a dye to a coloured formazan, in cell work by metabolically active cells.

Assay [3] in a line: Proteolysis targeting chimera activity in human MCF7 cells assessed as induction of E3 ubiquitin ligase-mediated ERalpha degradation by proteasome after 24 hrs by in-cell Western assay. The class given is cell-based. The conditions noted are these: MCF7, 24 h. The method in brief:
(§1)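 MCF-7 cells in stripped medium were dosed across a concentration range (log ~10^-11 to 10^-5 M) for 24 h, and ERα was quantified by in-cell Western. Average ± SEM of 4 measurements, n = 3 unless noted. IC50 derived from the dose-response curve. Efficacy is the ERα level at the highest dose, as % of vehicle control.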

For assay [4], the system named is MCF7. The assay can be described thus: Proteolysis targeting chimera activity in human MCF7 cells assessed as induction of E3 ubiquitin ligase-mediated ERalpha level after 24 hrs by in-cell Western assay relative to control. The class given is cell-based. On the set-up: concentration or dose not given beside the values. In a few lines: as §1
For assay [5], the target named is T1, Estrogen receptor (Homo sapiens). As to the kind of experiment: Antagonist activity at ERalpha in human […] assessed as inhibition of estradiol-induced PgR gene expression level at 3 uM after 24 hrs by qRT-PCR method. The class given is cell-based. The method in brief:
(§2)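 MCF-7 cells exposed 24 h to 3 µM compound with or without 1 nM estradiol (E2); transcript levels of PgR, pS2 and GREB1 quantified by qRT-PCR.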
Background: Real-time PCR tracks product formation cycle by cycle.

Assay [6] has the same target. The assay can be described thus: Antagonist activity at ERalpha in human […] assessed as inhibition of estradiol-induced pS2 gene expression level at 3 uM after 24 hrs by qRT-PCR method. The class given is cell-based. The method in brief: as §2
Assay [7] has the same target. As to the kind of experiment: Antagonist activity at ERalpha in human […] assessed as inhibition of estradiol-induced GREB1 gene expression level at 3 uM after 24 hrs by qRT-PCR method. The class given is cell-based. The method in brief: as §2
For assay [8], the system named is MCF7. The assay can be described thus: Antiproliferative activity against human MCF7 cells after 6 days by MTT assay. The conditions noted are these: MCF7, 144 h.
The subject of assay [9] is MCF7. As to the kind of experiment: Proteolysis targeting chimera activity in human MCF7 cells assessed as induction of E3 ubiquitin ligase-mediated ERalpha level after 24 hrs by in presence of proteasome inhibitor MG132 by in-cell Western assay. The class given is cell-based.

SMILES strings stand for the structures. Active and inactive are the calls of the source. No cut-off for these calls is given here.

`O=C(NCCCOc1ccc(C(=C2C3CC4CC(C3)CC2C4)c2ccc(O)cc2)cc1)C12CC3CC(CC(C3)C1)C2` had an RBA in assay [1] of 26%. The Activity amounted to 13% in the assay with MCF7 [2] and 42% in the assay on MCF7 [4]. Besides, the results for the IC50 (in [3]; with MCF7 [8]) were 3 nM and 9 nM, respectively. Besides, the inhibition entry in assay [5], in assay [6] and in [7] was “Active” throughout.

As for `CC(C)(C)OC(=O)N[C@@H](Cc1ccccc1)C(=O)NCCCCOc1ccc(C(=C2C3CC4CC(C3)CC2C4)c2ccc(O)cc2)cc1`, in assay [1], the RBA came out at 14%. In addition, the results for the Activity with MCF7 [2] and with MCF7 [4] were 25% and 71%, respectively. For the same compound, the IC50 was determined as 307 nM in assay [3] and 7 nM in the assay on MCF7 [8].

For the compound `O=C(NCCCCOc1ccc(C(=C2C3CC4CC(C3)CC2C4)c2ccc(O)cc2)cc1)C1CCC(F)(F)CC1`, the RBA in assay [1] amounted to 30%. Moreover, the Activity in the assay on MCF7 [2] was 20%; with MCF7 [4], 67%. The IC50 with MCF7 [8] worked out at 4 nM.

With `O=C(NCCOc1ccc(C(=C2C3CC4CC(C3)CC2C4)c2ccc(O)cc2)cc1)C12CC3CC(CC(C3)C1)C2`, the RBA in assay [1] was found to be 21%. In addition, the figures for the Activity in the assay on MCF7 [2] and in the assay on MCF7 [4] were 16% and 76%, respectively. In the assay on MCF7 [8], this compound gave an IC50 of 17 nM.

`O=C(NCCCCOc1ccc(C(=C2C3CC4CC(C3)CC2C4)c2ccc(O)cc2)cc1)C1CCCCCC1` registered an RBA in assay [1] of 30%. The Activity amounted to 15% with MCF7 [2] and 76% in the assay with MCF7 [4]. In the assay on MCF7 [8], 5 nM corresponded to half-maximal inhibition (IC50).

In assay [1], `C[C@]12CC[C@@H]3c4ccc(O)cc4C[C@@H](CCCCCCCCC[S+]([O-])CCCC(F)(F)C(F)(F)F)[C@H]3[C@@H]1CC[C@@H]2O` (stereo partly specified) [FULVESTRANT] registered an RBA of 61%. Also, the Activity in the assay on MCF7 [2] was determined as 0%; with MCF7 [4], 9%. The IC50 (in [3]; in the assay with MCF7 [8]) was less than 0.1 nM each time.

Compound `CC(C)(C)OC(=O)N[C@@H](Cc1c[nH]c2ccccc12)C(=O)NCCCCOc1ccc(C(=C2C3CC4CC(C3)CC2C4)c2ccc(O)cc2)cc1` yielded an RBA in assay [1] of 20%. Besides, the values for the Activity in the assay with MCF7 [2] and with MCF7 [4] were 16% and 45%, respectively. Moreover, the IC50 amounted to 0.5 nM in [3] and 16 nM in the assay with MCF7 [8]. Further, the inhibition entry in [5], in [6] and in assay [7] was “Active” each time.

Consider `O=C(NCCCCOc1ccc(C(=C2C3CC4CC(C3)CC2C4)c2ccc(O)cc2)cc1)[C@H]1CC[C@H](C(F)(F)F)CC1`, for which the RBA in [1] came to 10%. The Activity in the assay on MCF7 [2] turned out to be 13%; with MCF7 [4], 31%. The IC50 was found to be 2 nM in [3] and 0.5 nM in the assay with MCF7 [8]. The inhibition entry in [5], in assay [6] and in assay [7] was “Active” each time.

Compound `O=C(NCCCCOc1ccc(C(=C2C3CC4CC(C3)CC2C4)c2ccc(O)cc2)cc1)C12CC3CC(CC(C3)C1)C2` showed an RBA in [1] of 11%. Also, the Activity stood at 13% in the assay on MCF7 [2] and 51% with MCF7 [4]. Moreover, the IC50 in [3] came out at 6 nM; with MCF7 [8] it was 13 nM.

`O=C(NCCCCOc1ccc(C(=C2C3CC4CC(C3)CC2C4)c2ccc(O)cc2)cc1)C1CCC1` had an RBA in assay [1] of 70%. For the same compound, the Activity in the assay with MCF7 [2] was 15%; in the assay with MCF7 [4] it was 69%. The same compound displayed a half-inhibitory concentration (IC50) with MCF7 [8] of 3 nM.

In turn, `CC12CC3CC(C)(C1)CC(C(=O)NCCCCOc1ccc(C(=C4C5CC6CC(C5)CC4C6)c4ccc(O)cc4)cc1)(C3)C2` yielded an RBA in assay [1] of 6%. Besides, the results for the Activity with MCF7 [2] and in the assay with MCF7 [4] were 57% and 42%, respectively. In addition, the values for the 50% inhibitory concentration (IC50) (in [3]; in the assay on MCF7 [8]) were 10 nM and 5 nM, respectively.

In turn, `O=C(NCCCCOc1ccc(C(=C2C3CC4CC(C3)CC2C4)c2ccc(O)cc2)cc1)C1CCCCC1` displayed an RBA in assay [1] of 28%. Also, the Activity with MCF7 [2] stood at 13%; in the assay with MCF7 [4], 35%. For the same compound, the IC50 was found to be 0.4 nM in [3] and 0.6 nM in the assay with MCF7 [8]. The outcome with MCF7 [9] was inactive.

As for `CC(C)C[C@H](NC(=O)OC(C)(C)C)C(=O)NCCCCOc1ccc(C(=C2C3CC4CC(C3)CC2C4)c2ccc(O)cc2)cc1`, in assay [1], the RBA is 14%. The Activity with MCF7 [2] came to 20%; in the assay on MCF7 [4], 56%. Further, the half-maximal inhibitory concentration (IC50) in assay [3] stood at 636 nM; in the assay with MCF7 [8], 36 nM.

In assay [1], `O=C(NCCCCOc1ccc(C(=C2C3CC4CC(C3)CC2C4)c2ccc(O)cc2)cc1)[C@@H]1C[C@@H]2C=C[C@H]1C2` returned an RBA of 37%. The Activity in the assay on MCF7 [2] stood at 42%; with MCF7 [4], 53%. Moreover, the IC50 in [3] amounted to 0.5 nM; in the assay with MCF7 [8] it was 9 nM.

Take `O=C(NCCCCOc1ccc(C(=C2C3CC4CC(C3)CC2C4)c2ccc(O)cc2)cc1)C12CC3CC(CC1C3)C2`: in assay [1], the RBA stood at 17%. Besides, the Activity was found to be 42% in the assay with MCF7 [2] and 71% with MCF7 [4]. The IC50 in assay [3] amounted to 2 nM; in the assay on MCF7 [8], 12 nM.

What is called IC50 is the concentration at which inhibition is half-maximal.

(Values after ChEMBL document CHEMBL4196158, “New Class of Selective Estrogen Receptor Degraders (SERDs): Expanding the Toolbox of PROTAC Degrons” (ACS Med Chem Lett, 2018).)
